# A selection: hits, their analogues and other compounds. The true share with any hit is near 1.8%.
# M5 ag = human M5 muscarinic receptor agonists, primary screen, CHO-K1 cells, Fluo-8 calcium fluorescence; activation, % at 3 µM; CHO-K1 hM5 cells; 0% DMSO wells, 100% maximal acetylcholine response; hit rate 0.19% among 360,000; Muscarinic acetylcholine receptor M5 (Homo sapiens), P08912;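 active = activation above the run's mean over test compounds plus 3 SD, cut at about 23% in these data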;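 also: signal is peak over basal fluorescence ratio across the kinetic read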
# CHRM4 antagonist = human M4 muscarinic receptor antagonists, primary screen, CHO cells, Fluo-8 calcium fluorescence; Muscarinic acetylcholine receptor M4 (Homo sapiens), P08173; CHO-hM4 cells, ACh EC80; inhibition, % at 3 µM; hit rate 0.73% among 360,000; AID 624125, 2012;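 active = inhibition above its plate's cutoff, the mean inhibition of sample wells plus 3 SD, cut at about 27% in these data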;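 also: 0% = acetylcholine EC80 with DMSO and 100% = DMSO without agonist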
# Target sequence (P08173 whole entry, looked up): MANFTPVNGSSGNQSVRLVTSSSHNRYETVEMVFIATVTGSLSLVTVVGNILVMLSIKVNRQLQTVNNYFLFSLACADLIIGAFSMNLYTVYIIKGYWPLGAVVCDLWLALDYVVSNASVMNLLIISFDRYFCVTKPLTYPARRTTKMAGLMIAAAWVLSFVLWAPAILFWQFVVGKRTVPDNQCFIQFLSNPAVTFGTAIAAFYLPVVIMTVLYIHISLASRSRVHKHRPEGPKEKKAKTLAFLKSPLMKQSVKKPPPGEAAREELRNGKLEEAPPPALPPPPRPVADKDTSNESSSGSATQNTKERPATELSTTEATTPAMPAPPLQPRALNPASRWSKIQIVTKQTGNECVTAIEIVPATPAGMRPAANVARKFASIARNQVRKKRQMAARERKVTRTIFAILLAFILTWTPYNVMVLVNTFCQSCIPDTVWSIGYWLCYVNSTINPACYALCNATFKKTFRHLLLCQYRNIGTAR
# M4 PAM = human M4 muscarinic receptor positive allosteric modulators, primary screen, CHO-K1 cells, Fluo-8 calcium fluorescence; CHO-K1 hM4/Gqi5, ACh EC20; 0% = ACh EC20, 100% = maximal ACh; activation, % at 3 µM; hit rate 0.4% among 360,000;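 active = activation above its plate's cutoff, the mean activation of sample wells plus 3 SD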
# M4 ag = human M4 muscarinic receptor agonists, primary screen, CHO-K1 cells, Fluo-8 calcium fluorescence; activation, % at 3 µM; AID 624127, 2012; CHO-K1 hM4/Gqi5; vehicle 0%, full acetylcholine response 100%; hit rate 0.14% among 360,000; Muscarinic acetylcholine receptor M4 (Homo sapiens), P08173;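 active = activation above the run mean over all test wells plus 3 SD, cut at about 32% in these data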;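 also: peak over basal fluorescence ratio per well then scaled between controls; 0% = DMSO wells and 100% = acetylcholine at EC100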
# CHRM5 PAM = human M5 muscarinic receptor positive allosteric modulators, primary screen, CHO-K1 cells, Fluo-8 calcium fluorescence. Muscarinic acetylcholine receptor M5 (Homo sapiens), P08912. CHO-K1 hM5, ACh EC20 PAM; 0% = ACh EC20, 100% = ACh EC100. activation, % at 3 µM. hit rate 0.3% among 360,000. AID 624038, 2012;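 active = activation above the run cutoff, the mean activation of all test compounds plus 3 SD, cut at about 18% in these data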
#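 Assay system: CHO-K1 hM5 cells / Incubation: Fluo-8 loading 80 min at 37 °C plus 30 min room temperature / Technique: Fluo-8 calcium dye fluorescence, kinetic read / Repeats: single replicate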
# CHRM5 antagonist = human M5 muscarinic receptor antagonists, primary screen, CHO cells, Fluo-8 calcium fluorescence. inhibition, % at 3 µM. hit rate 0.59% among 360,000. AID 624040, 2012. CHO-hM5 cells, ACh EC80;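 active = inhibition above a per-plate cutoff, the mean of that plate's test compounds plus 3 SD, cut at about 27% in these data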;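 also: 0% = acetylcholine EC80 with DMSO and 100% = DMSO without agonist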
# Numbers without * were called inactive; ! = not active in a repeat.
SMILES,M5 ag,CHRM4 antagonist,M4 PAM,M4 ag,CHRM5 PAM,CHRM5 antagonist
CCCCCCCCCCCCCCCC[N+](C)(C)Cc1ccc(F)cc1,-13,36*,-10,0,-35,21
CN(Cc1ccccc1)C(=O)c1csc([C@H]2C[C@H](O)[C@@H](CO)O2)n1,0,0,2,0,-2,-3
COc1cccc(-c2csc(N3CCN(C(=O)Nc4ccc(Cl)cc4)CC3)n2)c1,-4,20,-21,13,-34,28*
S=C(c1ccccc1)N1CCCc2ccccc21,-5,-12,38*,-3,6,-10
CCOc1ccccc1CNS(=O)(=O)c1ccc(-c2cnc(C3CC3)o2)cc1,3,28*,-11,19,-16,28*
CC1CCCCN1CCCNc1ccc(C(CC(N)=O)NC(=O)Cc2cccc3ccccc23)cc1[N+](=O)[O-] (centres undefined),-2,9,0,1,1,7
Cc1cccc(N(CC(=O)N2CCCC2)S(C)(=O)=O)c1,3,7,-1,0,5,-2
Cc1c(O)cccc1C(=O)N[C@@H](CSc1ccccc1)[C@H](O)CN1C[C@H]2CCCC[C@H]2C[C@H]1C(=O)NC(C)(C)C,98*!,-3,-14,44*!,-20,85*!
O=S1(=O)CCS(=O)(=O)C1c1ccccc1,8,16,-1,0,20*,-8
CNC(=O)c1cc(Oc2ccc(NC(=O)c3[nH]c(-c4ccccc4)c4c3C(=O)N(C)C4=O)cc2)ccn1,2,-11,23*,1,7,-4
COc1nc(-c2ccc(C)cc2)ccc1-c1noc(-c2ccco2)n1,-1,6,15,1,28*,-6
O=C(NCCCNC(=O)c1cnccn1)c1cccc(Cl)c1,-3,6,-1,1,1,5
CN(C)S(=O)(=O)c1ccc(C(=O)Nc2ccc(CN3CCCC3)cc2)cc1,-7,69*,-18,1,-8,6
Cc1sc2ncn(CC(=O)N3CCCC(C)C3)c(=O)c2c1S(=O)(=O)N1CCCCC1 (centres undefined),0,0,-1,1,4,1
Cn1c(N)c(-c2ccccc2)c2ccc([N+](=O)[O-])cc2c1=O,23,17,-20,56*,-9,16
O=C(/C(=C/c1ccc(Cl)cc1)c1nc2ccccc2[nH]1)c1ccccc1,-5,38*,-20,1,-23,13
O=C(NCc1cccs1)c1csc(COCCO)n1,1,-10,10,1,-2,-6
CCN1CCN(c2ccc(NC(=O)COc3ccc(Cl)cc3C)cc2)CC1,-12,28*,-16,4,-48,42*
O=C(C[C@H]1CC[C@@H]2[C@H](COC[C@H](O)CN2Cc2cccc(F)c2)O1)NCc1cccc(F)c1,3,1,-1,2,9,-11
Cn1c(Br)nc2c1c(=O)n(CC(O)COc1ccccc1)c(=O)n2C (centres undefined),0,1,-4,34*,-8,3
COc1ccc(C(CCN2CCCCC2)c2c(OC)cc(OC)c3c(-c4ccccc4)cc(=O)oc23)cc1 (centres undefined),7,34*,10,31,3,14
O=C(NCC1CCCO1)c1ccc(Oc2ccc([N+](=O)[O-])cc2)cc1 (centres undefined),0,9,-10,10,-9,1
CC[C@H](C)[C@H]1CNC(=S)N1CC1CCN(CC2CCC(C)CC2)CC1 (some centres undefined),-3,10,-11,1,-12,4
O=C(COC(=O)c1cc(S(=O)(=O)N2CCCC2)ccc1O)Nc1ccc(S(=O)(=O)N2CCOCC2)cc1,-4,15,37*,4,4,9
CCn1c(C)cc(/C=C2\NC(=O)N(Cc3ccc(Cl)cc3)C2=O)c1C,5,31*,9,2,0,-5
SMILES,M5 ag,CHRM4 antagonist,M4 PAM,M4 ag,CHRM5 PAM,CHRM5 antagonist
CCOC(=O)C(C(=O)Nc1ccccc1)C1CCCCC1 (centres undefined),-7,3,-7,3,-17,21
CNC(=O)CC1C(=O)N(C)C(=S)N1NC(=O)c1ccccc1 (centres undefined),5,1,-5,3,1,9
CCC1(c2ccc(OC)cc2)NC(=O)N(CC(=O)N2CCc3ccccc32)C1=O (centres undefined),39*,-2,-1,19,-7,5
CCCCn1c(N)c(N(C(=O)CSc2nncn2-c2ccccc2)C2CCCC2)c(=O)[nH]c1=O,2,-3,16,0,10,8
OC(COC(c1ccccc1)c1ccccc1)CN1CCCCC1 (centres undefined),-11,2,-4,2,-9,3
CN(CC1COc2ccccc2O1)C(=O)c1cc(COc2c(F)cccc2F)on1 (centres undefined),-4,-8,3,6,-2,6
COc1ccc(CCNC(=O)c2ccc(CSc3ccc(Cl)cc3)o2)cc1OC,4,30*,-13,23,-25,22
CCOC(=O)c1c(NC(=O)c2ccc(S(=O)(=O)N3CCOCC3)cc2)sc2c1CCN(C)C2,2,-18,19*,2,0,-4
O=C(c1ccccc1)c1c2c(cc3sc4ccccc4[n+]13)-c1cccc3cccc-2c13,19,59*,-39,33*,-5,25
COc1ccc(NC(=O)c2cc(S(=O)(=O)Nc3ccc(OC)cc3)cs2)cc1,2,15,-23,10,-17,16
CCOc1cccc(-c2c(C(=O)N/N=C/c3ccncc3)nnn2-c2nonc2N)c1,-2,6,2,3,-6,15
CC(=O)Nc1ccc(C(=O)N2CCc3cc4c(cc3C2C)OCCCO4)cc1 (centres undefined),-6,39*,-14,1,-3,3
CN(C(=O)c1ccccc1F)C(c1ccccc1)c1ccccc1,-5,7,-9,5,-3,2
COc1ccc(NS(=O)(=O)c2cccc(C(=O)OCC(=O)Nc3cc(C)on3)c2)cc1,5,9,8,5,-5,0
COc1ccc(CN(C)C[C@H]2OCCCC[C@@H](C)Oc3ccc(NS(C)(=O)=O)cc3C(=O)N([C@H](C)CO)C[C@@H]2C)cc1,-1,-5,2,1,0,10
O=C(c1ccco1)N1CCN(Cc2cc(=O)c(OCc3ccc([N+](=O)[O-])cc3)co2)CC1,-2,31*,-7,0,3,7
O=C(COc1cccc(Cl)c1)NNC(=S)Nc1ccccc1,-1,1,-1,1,-7,-5
